Results reported in ChEMBL document CHEMBL4261537, “Synthesis and pharmacological evaluation of multi-functional homoisoflavonoid derivatives as potent inhibitors of monoamine oxidase B and cholinesterase for the treatment of Alzheimer's disease” (Medchemcomm, 2017).

Tests used:
Acetylcholinesterase [1] = biological target: Acetylcholinesterase (Homo sapiens, UniProt P22303); assay: Inhibition of human erythrocytes AChE using acetylthiocholine iodide as substrate preincubated for 5 mins followed by substrate addition measured at 1 to 3 mins time interval by Ellman's method
Cholinesterase [2] = biological target: T1, Cholinesterase (Homo sapiens, UniProt P06276); assay: Inhibition of human serum BuChE at 100 uM using S-butyrylthiocholine iodide as substrate preincubated for 5 mins followed by substrate addition measured at 1 to 3 mins time interval by Ellman's method
In short: (§1)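 Ellman assay: compound diluted in 50 mM Tris-HCl pH 8.0 with 0.1 M NaCl, 0.02 M MgCl2 (DMSO 1%). Preincubated 5 min at 37°C with 1.5 mM DTNB and BuChE (0.12 U/mL in Tris with 0.1% BSA); 15 mM S-butyrylthiocholine iodide added; absorbance at 405 nm read at 0, 1, 2, 3 min.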

Acetylcholinesterase [3] = biological target: T2, Acetylcholinesterase (Electrophorus electricus, UniProt O42275); assay: Inhibition of electric eel AChE using acetylthiocholine iodide as substrate preincubated for 5 mins followed by substrate addition measured at 1 to 3 mins time interval by Ellman's method
Homo sapiens [4] = species on record: Homo sapiens; assay: Selectivity index, ratio of IC50 for recombinant human MAO-A to IC50 for recombinant human MAO-B
Cholinesterase [5] = biological target: T3, Cholinesterase (Equus caballus, UniProt P81908); assay: Inhibition of equine serum BuChE at 100 uM using S-butyrylthiocholine iodide as substrate preincubated for 5 mins followed by substrate addition measured at 1 to 3 mins time interval by Ellman's method; conditions: horse; in short: as §1
[6] = biological target: T4, Amine oxidase [flavin-containing] A (Homo sapiens, UniProt P21397); assay: Inhibition of recombinant human MAO-A assessed as reduction in H2O2 production at 100 uM using p-tyramine as substrate preincubated for 15 mins followed by substrate addition by Amplex red reagent based fluorescence assay
T4 sequence (P21397 whole entry): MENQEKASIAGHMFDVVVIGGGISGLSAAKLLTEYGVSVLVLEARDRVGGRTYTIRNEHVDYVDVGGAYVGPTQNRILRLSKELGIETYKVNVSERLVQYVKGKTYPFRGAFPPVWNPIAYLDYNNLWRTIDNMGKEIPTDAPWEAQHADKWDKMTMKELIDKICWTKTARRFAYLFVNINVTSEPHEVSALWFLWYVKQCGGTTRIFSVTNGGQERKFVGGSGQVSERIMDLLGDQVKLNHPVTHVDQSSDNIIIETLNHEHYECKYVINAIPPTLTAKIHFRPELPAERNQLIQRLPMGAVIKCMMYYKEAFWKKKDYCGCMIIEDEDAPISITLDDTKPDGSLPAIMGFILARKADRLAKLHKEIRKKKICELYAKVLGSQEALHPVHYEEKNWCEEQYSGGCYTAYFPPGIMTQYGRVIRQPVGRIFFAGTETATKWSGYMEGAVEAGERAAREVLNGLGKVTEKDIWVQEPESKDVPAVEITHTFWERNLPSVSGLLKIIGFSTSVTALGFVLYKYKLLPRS
In short: (§2)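 Human MAO-A or MAO-B, each set to the same control reaction velocity. Preincubated with compound 15 min at 37°C in the dark, in sodium phosphate buffer with DMSO. Then 200 μM Amplex Red (final) added with 1 U/mL HRP and 1 mM p-tyramine. Resorufin fluorescence read at 37°C (ex 545/em 590 nm), background from enzyme-free wells subtracted. Run in triplicate, mean ± SD.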

[7] = biological target: T5, Amine oxidase [flavin-containing] B (Homo sapiens, UniProt P27338); assay: Inhibition of recombinant human MAO-B assessed as reduction in H2O2 production using p-tyramine as substrate preincubated for 15 mins followed by substrate addition by Amplex red reagent based fluorescence assay
T5 sequence (P27338 whole entry): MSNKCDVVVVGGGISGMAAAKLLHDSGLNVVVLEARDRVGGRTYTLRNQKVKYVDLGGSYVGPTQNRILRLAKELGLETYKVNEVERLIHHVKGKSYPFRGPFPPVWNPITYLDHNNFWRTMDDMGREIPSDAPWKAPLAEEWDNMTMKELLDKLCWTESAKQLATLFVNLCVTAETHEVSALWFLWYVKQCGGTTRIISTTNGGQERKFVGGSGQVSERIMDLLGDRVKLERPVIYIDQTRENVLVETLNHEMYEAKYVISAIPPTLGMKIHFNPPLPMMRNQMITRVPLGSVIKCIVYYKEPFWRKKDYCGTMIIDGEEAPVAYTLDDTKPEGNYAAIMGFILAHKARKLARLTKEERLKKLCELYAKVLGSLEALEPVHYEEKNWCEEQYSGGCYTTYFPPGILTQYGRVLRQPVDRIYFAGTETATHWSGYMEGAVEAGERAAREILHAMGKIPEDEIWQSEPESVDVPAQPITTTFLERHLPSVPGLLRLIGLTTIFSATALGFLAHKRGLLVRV
In short: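 Human MAO-A or MAO-B, each set to the same control reaction velocity. Preincubated with compound 15 min at 37°C in the dark, in sodium phosphate buffer with DMSO. Then 200 μM Amplex Red (final) added with 1 U/mL HRP and 1 mM p-tyramine. Run in triplicate, mean ± SD.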

Homo sapiens [8] = species on record: Homo sapiens; assay: Selectivity index, ratio of IC50 for human serum BuChE to IC50 for human erythrocytes AChE
[9] = Selectivity index, ratio of IC50 for equine serum BuChE to IC50 for electric eel AChE
[10] = biological target: T4, Amine oxidase [flavin-containing] A; assay: Inhibition of recombinant human MAO-A assessed as reduction in H2O2 production using p-tyramine as substrate preincubated for 15 mins followed by substrate addition by Amplex red reagent based fluorescence assay
Cholinesterase [11] = biological target: T3, Cholinesterase; assay: Inhibition of equine serum BuChE using S-butyrylthiocholine iodide as substrate preincubated for 5 mins followed by substrate addition measured at 1 to 3 mins time interval by Ellman's method; format: ADME
Cholinesterase [12] = biological target: T1, Cholinesterase; assay: Inhibition of human serum BuChE using S-butyrylthiocholine iodide as substrate preincubated for 5 mins followed by substrate addition measured at 1 to 3 mins time interval by Ellman's method; format: ADME
[13] = biological target: T5, Amine oxidase [flavin-containing] B; assay: Inhibition of recombinant human MAO-B assessed as reduction in H2O2 production at 100 uM using p-tyramine as substrate preincubated for 15 mins followed by substrate addition by Amplex red reagent based fluorescence assay; in short: as §2
Mus musculus [14] = assay: Acute toxicity in Kunming mouse assessed as damage to heart up to 2000 mg/kg, po administered as single dose measured after 14 days; format: organism-based; conditions: in vivo, 336 h
In short: (§3)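 Male Kunming mice given one oral dose (0, 677, 1333, 2000 mg/kg) in 0.5% CMC-Na after a 12 h fast; after 14 days of observation, animals sacrificed and liver, heart and kidneys visually examined for damage.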

[15] = biological target: T5, Amine oxidase [flavin-containing] B; assay: Reversible inhibition of recombinant human MAO-B at 0.003 uM using p-tyramine as substrate preincubated for 15 to 60 mins followed by substrate addition and compound dilution to IC50 by Amplex red reagent based fluorescence assay
[16] = biological target: T5, Amine oxidase [flavin-containing] B; assay: Time-dependent inhibition of recombinant human MAO-B at 0.003 uM using p-tyramine as substrate preincubated for 15 to 60 mins followed by substrate addition and compound dilution to IC50 by Amplex red reagent based fluorescence assay
[17] = Effective permeability of the compound at 0.1 mg/ml after 16 hrs by PAMPA; format: ADME; conditions: read-out: Peff
In short: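 Porcine brain lipid in dodecane (20 mg/mL) coated on PVDF filter. Compound stock 5 mg/mL in DMSO, diluted 50-fold into PBS/EtOH (70:30) to 0.1 mg/mL in donor wells; acceptor holds PBS/EtOH (70:30). Incubated 16 h at 25°C. UV plate read at five wavelengths, four wells, at least three runs. Pe derived from acceptor absorbance versus theoretical equilibrium absorbance.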

[18] = biological target: T5, Amine oxidase [flavin-containing] B; assay: Non-competitive inhibition of recombinant human MAO-B assessed as reduction in H2O2 production at 0.015 to 0.06 uM using p-tyramine as substrate preincubated for 15 mins followed by substrate addition by Lineweaver-Burk plot analysis
Mus musculus [19] = assay: Acute toxicity in Kunming mouse assessed as damage to liver up to 2000 mg/kg, po administered as single dose measured after 14 days; format: organism-based; conditions: in vivo, 336 h; in short: as §3
Mus musculus [20] = assay: Acute toxicity in Kunming mouse assessed as change in mental behavior up to 2000 mg/kg, po administered as single dose up to 2 weeks; format: organism-based; conditions: in vivo, 336 h
In short: (§4)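 Male Kunming mice (18-22g), acclimatised 4 days, fasted 12 h; single oral dose of 677, 1333 or 2000 mg/kg suspended in 0.5% CMC-Na (0.4 ml per mouse), vehicle group 0 mg/kg; 20 mice in 4 groups. Watched continuously for 4 h for abnormal behaviour and deaths, then intermittently to 24 h; observation over 14 days.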

Mus musculus [21] = assay: Acute toxicity in Kunming mouse assessed as fatality up to 2000 mg/kg, po administered as single dose up to 2 weeks; format: organism-based; conditions: in vivo, 336 h; in short: as §4
Acetylcholinesterase [22] = biological target: T2, Acetylcholinesterase; assay: Mixed-type inhibition of electric eel AChE using varying levels of acetylthiocholine iodide as substrate measured at 1 to 3 mins time interval by Lineweaver-Burk plot analysis
In short: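 Electric eel AChE assayed by Ellman's method at […] substrate 0.05-0.25 mM, without inhibitor and with inhibitor at 0.5, 1.0 or 2.0 μM; activity read at 0, 1, 2, 3 min. Lineweaver–Burk plots built; their slopes plotted against inhibitor concentration, Ki taken as the negative x-axis intercept.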

Mus musculus [23] = assay: Acute toxicity in Kunming mouse assessed as damage to kidney up to 2000 mg/kg, po administered as single dose measured after 14 days; format: organism-based; conditions: in vivo, 336 h; in short: as §3
Mus musculus [24] = assay: Acute toxicity in Kunming mouse assessed as change in body weight up to 2000 mg/kg, po administered as single dose up to 2 weeks; format: organism-based; conditions: in vivo, 336 h

Chain of Acetylcholinesterase (Homo sapiens, UniProt P22303) (P22303 whole entry): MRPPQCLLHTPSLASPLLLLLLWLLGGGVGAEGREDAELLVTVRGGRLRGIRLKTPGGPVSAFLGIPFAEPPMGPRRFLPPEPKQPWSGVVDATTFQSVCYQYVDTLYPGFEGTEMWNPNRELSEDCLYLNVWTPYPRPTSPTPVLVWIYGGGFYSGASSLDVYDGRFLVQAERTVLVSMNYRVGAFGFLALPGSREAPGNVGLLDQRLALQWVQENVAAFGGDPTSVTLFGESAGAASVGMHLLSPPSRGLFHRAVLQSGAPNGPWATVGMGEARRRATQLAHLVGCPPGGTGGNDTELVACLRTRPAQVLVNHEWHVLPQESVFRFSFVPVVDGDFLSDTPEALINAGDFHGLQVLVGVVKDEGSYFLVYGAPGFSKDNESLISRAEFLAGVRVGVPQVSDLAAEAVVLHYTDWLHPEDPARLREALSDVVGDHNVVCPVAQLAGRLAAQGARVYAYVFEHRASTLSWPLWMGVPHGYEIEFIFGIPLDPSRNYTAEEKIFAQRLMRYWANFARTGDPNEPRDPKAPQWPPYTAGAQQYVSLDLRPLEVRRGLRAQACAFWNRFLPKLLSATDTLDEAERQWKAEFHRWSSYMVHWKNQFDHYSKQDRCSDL
T1 sequence (P06276 whole entry): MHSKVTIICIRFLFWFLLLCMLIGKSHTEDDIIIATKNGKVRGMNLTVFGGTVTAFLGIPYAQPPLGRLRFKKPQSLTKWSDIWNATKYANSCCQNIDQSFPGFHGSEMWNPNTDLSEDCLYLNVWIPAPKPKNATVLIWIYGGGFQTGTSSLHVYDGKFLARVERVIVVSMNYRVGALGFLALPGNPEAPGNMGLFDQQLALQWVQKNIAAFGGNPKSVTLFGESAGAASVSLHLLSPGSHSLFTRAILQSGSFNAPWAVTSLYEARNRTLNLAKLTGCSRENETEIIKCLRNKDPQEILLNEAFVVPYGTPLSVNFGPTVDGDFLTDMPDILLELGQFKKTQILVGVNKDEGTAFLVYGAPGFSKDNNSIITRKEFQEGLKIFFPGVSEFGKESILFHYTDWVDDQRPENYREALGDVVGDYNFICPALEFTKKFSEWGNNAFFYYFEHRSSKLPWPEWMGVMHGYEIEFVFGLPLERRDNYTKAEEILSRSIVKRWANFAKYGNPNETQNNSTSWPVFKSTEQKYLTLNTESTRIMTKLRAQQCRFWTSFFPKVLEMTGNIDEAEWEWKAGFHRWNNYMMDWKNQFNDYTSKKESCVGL
T3 sequence (P81908 whole entry): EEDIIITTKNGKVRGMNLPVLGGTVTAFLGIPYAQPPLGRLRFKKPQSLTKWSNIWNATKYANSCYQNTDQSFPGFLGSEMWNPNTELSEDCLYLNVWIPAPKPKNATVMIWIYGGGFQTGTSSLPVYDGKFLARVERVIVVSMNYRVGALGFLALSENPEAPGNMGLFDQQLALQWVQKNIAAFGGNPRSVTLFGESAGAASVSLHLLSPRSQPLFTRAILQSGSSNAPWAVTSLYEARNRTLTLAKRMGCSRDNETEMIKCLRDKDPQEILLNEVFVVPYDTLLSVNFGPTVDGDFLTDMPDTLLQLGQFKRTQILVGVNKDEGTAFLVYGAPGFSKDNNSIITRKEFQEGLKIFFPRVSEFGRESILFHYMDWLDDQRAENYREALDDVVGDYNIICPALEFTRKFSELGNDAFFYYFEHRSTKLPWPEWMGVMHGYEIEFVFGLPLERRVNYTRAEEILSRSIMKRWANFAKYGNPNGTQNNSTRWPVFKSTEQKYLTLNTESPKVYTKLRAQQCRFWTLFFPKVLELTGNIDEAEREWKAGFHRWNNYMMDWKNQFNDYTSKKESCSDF
T2 sequence (O42275 whole entry): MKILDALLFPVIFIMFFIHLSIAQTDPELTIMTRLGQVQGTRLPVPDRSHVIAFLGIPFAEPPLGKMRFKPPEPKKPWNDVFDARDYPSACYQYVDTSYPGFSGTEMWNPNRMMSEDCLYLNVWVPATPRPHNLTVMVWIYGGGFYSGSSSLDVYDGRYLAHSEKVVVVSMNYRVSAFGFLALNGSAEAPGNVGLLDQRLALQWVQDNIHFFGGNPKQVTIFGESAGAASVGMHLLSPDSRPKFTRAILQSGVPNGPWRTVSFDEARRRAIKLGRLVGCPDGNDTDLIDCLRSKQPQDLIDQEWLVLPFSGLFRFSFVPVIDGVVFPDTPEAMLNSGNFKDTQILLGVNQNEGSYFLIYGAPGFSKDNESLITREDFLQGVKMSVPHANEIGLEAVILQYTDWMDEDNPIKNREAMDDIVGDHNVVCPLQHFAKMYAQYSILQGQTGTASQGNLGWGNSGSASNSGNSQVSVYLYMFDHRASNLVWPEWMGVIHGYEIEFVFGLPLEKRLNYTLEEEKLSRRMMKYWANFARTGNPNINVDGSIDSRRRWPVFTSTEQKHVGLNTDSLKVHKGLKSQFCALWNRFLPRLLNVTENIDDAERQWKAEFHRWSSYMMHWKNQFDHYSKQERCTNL

Structure (SMILES) | IC50 (Acetylcholinesterase [1]) | IC50 (Acetylcholinesterase [3]) | Ratio IC50 (Homo sapiens [4]) | inhibition (INH) [6] | IC50 [7] | Ratio IC50 (Homo sapiens [8]) | Ratio IC50 [9] | IC50 [10] | IC50 (Cholinesterase [11]) | IC50 (Cholinesterase [12]) | also measured
O=C1/C(=C/c2ccc(O)cc2)COc2ccccc21 | 99.9 µM | 44.4 µM | > 413 | Not Active | 0.242 µM | 1.01 | > 2.25 | – | – | – | inhibition (INH) (Cholinesterase [2]): Not Active; inhibition (INH) (Cholinesterase [5]): Not Active
CCN(CC)CCCCOc1ccc(/C=C2\COc3ccccc3C2=O)cc1 | 14.1 µM | 6.1 µM | 18.5 | – | 2.86 µM | 0.801 | 0.756 | 52.9 µM | 4.61 µM | 11.3 µM | –
CCN(CC)CCCOc1ccccc1/C=C1\COc2ccccc2C1=O | – | 54.8 µM | – | Not Active | – | – | 0.0892 | – | 4.89 µM | – | inhibition (INH) [13]: Not Active
CN(CCCCCCOc1ccc(/C=C2\COc3ccccc3C2=O)cc1)Cc1ccccc1 | 40.9 µM | 1.77 µM | > 1 | Not Active | > 100 µM | 0.489 | 28.7 | – | 50.7 µM | 20 µM | –
CCN(CC)CCCCCCOc1ccc(/C=C2\COc3ccccc3C2=O)cc1 | 1.85 µM | 3.75 µM | 13.1 | – | 2.9 µM | 2.3 | 1.29 | 37.8 µM | 4.83 µM | 4.25 µM | –
CCN(CC)CCOc1ccc(/C=C2\COc3ccccc3C2=O)cc1 | 3.29 µM | 1.03 µM | 1220 | – | 0.0381 µM | 7.17 | 28 | 46.6 µM | 28.9 µM | 23.6 µM | –
CN(C)CCCOc1cccc(/C=C2\COc3ccccc3C2=O)c1 | 25.7 µM | 4.97 µM | 1940 | – | 0.0484 µM | 1.53 | 0.435 | 93.7 µM | 2.16 µM | 39.3 µM | –
CCN(CC)CCOc1cccc(/C=C2\COc3ccccc3C2=O)c1 | 30.3 µM | 4.16 µM | 97.1 | – | 0.824 µM | 0.34 | 0.403 | 80 µM | 1.68 µM | 10.3 µM | –
CN(C)CCOc1cccc(/C=C2\COc3ccccc3C2=O)c1 | 1.41 µM | 1.04 µM | 66.5 | – | 0.571 µM | 3.15 | 8.05 | 38 µM | 8.37 µM | 4.44 µM | –
O=C1/C(=C/c2ccc(OCCCN3CCN(Cc4ccccc4)CC3)cc2)COc2ccccc21 | 4.72 µM | 1.02 µM | > 2.59 | Not Active | 38.6 µM | > 21.2 | 87.8 | – | 89.5 µM | – | inhibition (INH) (Cholinesterase [2]): Not Active
O=C1/C(=C/c2ccc(OCCCCCCN3CCN(Cc4ccccc4)CC3)cc2)COc2ccccc21 | – | 60.8 µM | > 1 | Not Active | > 100 µM | – | > 1.65 | – | – | – | inhibition (INH) (Cholinesterase [5]): Not Active
CN(C)CCOc1ccc(/C=C2\COc3ccccc3C2=O)cc1 | 0.657 µM | 0.89 µM | 1024 | – | 0.0372 µM | 14.2 | 32.3 | 38.1 µM | 28.7 µM | 9.31 µM | Activity (Mus musculus [14]): Non-Toxic; inhibition (INH) [15]: Active; TDI [16]: Not Active; Papp at 16 h, 0.1 mg/ml [17]: 10.6 ×10⁻⁶ cm/s; Ki [18]: 0.551 µM; Activity (Mus musculus [19]): Non-Toxic; Activity (Mus musculus [20]): Non-Toxic; Activity (Mus musculus [21]): Non-Toxic; Ki (Acetylcholinesterase [22]): 0.404 µM; Activity (Mus musculus [23]): Non-Toxic; Activity (Mus musculus [24]): Non-Toxic
